Measurements reported in ChEMBL document CHEMBL1909525, “Synthesis and anticonvulsant activity of novel 2,6-diketopiperazine derivatives. Part 1: perhydropyrrole[1,2-a]pyrazines” (Eur J Med Chem, 2011).
Activity calls are given as the source filed them. The rule behind the calls is not given here.

What was measured:
Rattus norvegicus [1] = organism: Rattus norvegicus; assay: Inhibition of voltage-gated sodium channel in Wistar rat cerebral prefrontal coronal slices assessed as decrease of […] current-induced current amplitude at 10 uM after 5 mins by whole cell voltage clamp method (reference value: 4.2%); set-up: scale not given: the % may be the effect or the level left
Mus musculus [2] = assay: Anticonvulsant activity in albino Carworth Farms No.1 mouse assessed as protection against subcutaneous metrazol-induced seizure at 300 mg/kg, ip after 4 hrs; assay type: functional, organism-based; set-up: dose 300 mg/kg
How it was run: (§1)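 Mouse scMET test. Compound given i.p. (30, 100 or 300 mg/kg) in 0.5% methylcellulose. Pentylenetetrazole 85 mg/kg (CD97) given s.c. at 0.5 or 4 h, then mice observed for 30 min. Protection is absence of clonic spasms; scored as protected/tested.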

Mus musculus [3] = assay: Anticonvulsant activity in ip dosed albino Carworth Farms No.1 mouse assessed as protection against maximal electroshock-induced seizure after 0.25 hrs; assay type: functional; conditions: albino Carworth Farms No.1, ip
How it was run: (§2)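 Mouse quantification at the time of peak effect, compound given i.p. in 0.5% methylcellulose. Groups of at least eight mice received varied doses until at least two points fell between 100 and 0% response. ED50 (MES, scMET) and TD50 (rotorod) with 95% CI by probit analysis (Finney). PI = TD50/ED50 MES.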

Rattus norvegicus [4] = assay: Anticonvulsant activity in po dosed albino Sprague-Dawley rat assessed as time needs to show peak effect for protection against maximal electroshock-induced seizure after 0.25 hrs; assay type: functional
How it was run: (§3)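 Rats dosed orally, compound in 0.5% methylcellulose. MES at 150 mA, 60 Hz, 0.2 s; scMET with pentylenetetrazole 70 mg/kg s.c. plus 30 min observation; rotorod for toxicity.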

Rattus norvegicus [5] = assay: Toxicity in albino Sprague-Dawley rat pilocarpine-induced status epilepticus model assessed as change in body weight in protected rat at 65 mg/kg, ip measured after 24 hrs of time from first stage 3 seizures; assay type: organism-based; set-up: dose 65 mg/kg, route intraperitoneal; conditions: in vivo
How it was run: (§4)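 Male albino Sprague-Dawley rats (150–180 g) received compound i.p., then a pilocarpine challenge immediately (0 min) or 30 min after treatment. The outcome was protection or no protection from seizures, scored as number protected/number tested. Average body weight change (g) ± S.E.M. was reported separately for protected and non-protected rats.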

Mus musculus [6] = assay: Anticonvulsant activity in albino Carworth Farms No.1 mouse assessed as protection against maximal electroshock-induced seizure at 100 mg/kg, ip after 0.5 hrs; assay type: functional, organism-based; set-up: dose 100 mg/kg
How it was run: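 Mouse MES test with compound given i.p. (30, 100 or 300 mg/kg) in 0.5% methylcellulose; tested at 0.5 and 4 h. Corneal stimulus of 50 mA at 60 Hz for 0.2 s, electrodes primed with 0.5% butacaine in 0.9% NaCl. Protection is abolition of hindlimb tonic extension; scored as protected/tested.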

[7] = Neurotoxicity in ip dosed albino Carworth Farms No.1 mouse assessed as motor impairment after 0.25 hrs by rotarod test; assay type: toxicity, organism-based; conditions: Carworth Farms No.1 (albino), in vivo
How it was run: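 Mouse quantification at the time of peak effect, compound given i.p. in 0.5% methylcellulose. Groups of at least eight mice received varied doses until at least two points fell between 100 and 0% response. PI = TD50/ED50 MES.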

Rattus norvegicus [8] = assay: Anticonvulsant activity in po dosed albino Sprague-Dawley rat assessed as protection against maximal electroshock-induced seizure after 0.25 hrs; assay type: functional; how it was run: as §3
Mus musculus [9] = assay: Toxicity in albino Carworth Farms No.1 mouse assessed as sedation at 300 mg/kg, ip after 0.5 hrs by rotarod test; assay type: organism-based; set-up: dose 300 mg/kg, route intraperitoneal; conditions: in vivo
How it was run: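 Mice (18–25 g) were given 30, 100 or 300 mg/kg i.p. in 0.5% (v/v) aqueous methylcellulose. Neurotoxicity was checked on a 6 r.p.m. rotorod 30 min and 4 h after dosing and scored as inability to keep equilibrium. Death following tonic extension and sedation were recorded as observations (number of animals/number tested).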

Mus musculus [10] = assay: Anticonvulsant activity in albino Carworth Farms No.1 mouse assessed as protection against electric-current for 3 secs-induced seizure at 100 mg/kg, ip after 4 hrs by 6Hz minimal clonic seizure test; assay type: functional, organism-based; set-up: dose 100 mg/kg
How it was run: (§5)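 6 Hz psychomotor seizure test in mice. Compound given i.p. as a suspension in 0.5% methylcellulose. Corneal stimulation at 32 mA, 0.2-ms monopolar rectangular pulses at 6 Hz for 3 s, from a constant-current device. Tests run 0.25–4 h after dosing. A mouse counted as protected if it resumed normal exploratory behaviour within 10 s; scored as protected/tested.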

Rattus norvegicus [11] = organism: Rattus norvegicus; assay: Inhibition of voltage-gated sodium channel in Wistar rat cerebral prefrontal coronal slices assessed as decrease of 10 Hz current-induced current amplitude at 10 to 100 uM after 5 mins by whole cell voltage clamp method
How it was run: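 Na+ currents recorded by whole-cell voltage clamp in dispersed mPFC cells from coronal prefrontal slices of 3-week-old male Wistar rats. TEA-based bath, pH 7.4. Trains of 100 pulses at 10 Hz, each a step to -20 mV after a -100 mV prepulse. Amplitude decline over the train compared between control and 5 min compound application; n = 3.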

Mus musculus [12] = assay: Anticonvulsant activity in albino Carworth Farms No.1 mouse assessed as protection against subcutaneous metrazol-induced seizure at 100 mg/kg, ip after 4 hrs; assay type: functional, organism-based; set-up: dose 100 mg/kg; how it was run: as §1
Mus musculus [13] = assay: Anticonvulsant activity in ip dosed albino Carworth Farms No.1 mouse assessed as protection against electric-current for 3 secs-induced seizure after 0.25 hrs by 6Hz minimal clonic seizure test; assay type: functional; conditions: albino Carworth Farms No.1, ip
Mus musculus [14] = assay: Neurotoxicity in albino Carworth Farms No.1 mouse assessed as motor impairment at 100 mg/kg, ip after 0.5 hrs by rotarod test; assay type: toxicity, organism-based; set-up: dose 100 mg/kg, route intraperitoneal; conditions: in vivo
How it was run: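 Rotorod neurotoxicity in mice at 6 r.p.m. Compound given i.p. (30, 100, 300 mg/kg) in 0.5% methylcellulose; tested at 30 min and 4 h. Impairment is inability to keep equilibrium on the rod for a given time; scored as impaired/tested.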

Mus musculus [15] = assay: Anticonvulsant activity in ip dosed albino Carworth Farms No.1 mouse assessed as time needs to show peak effect for protection against maximal electroshock-induced seizure; assay type: functional
Rattus norvegicus [16] = organism: Rattus norvegicus; assay: Protective index, ratio of TD50 for albino Sprague-Dawley rat to ED50 for albino Sprague-Dawley rat by maximal electroshock-induced seizure test; assay type: functional
Rattus norvegicus [17] = organism: Rattus norvegicus; assay: Inhibition of voltage-gated sodium channel in Wistar rat cerebral prefrontal coronal slices assessed as decrease of […] current-induced current amplitude at 100 uM after 5 mins by whole cell voltage clamp method (reference value: 8 +/- 2.3%); set-up: scale not given: the % may be the effect or the level left
Rattus norvegicus [18] = assay: Toxicity in albino Sprague-Dawley rat pilocarpine-induced status epilepticus model assessed as change in body weight in non-protected rat at 130 mg/kg, ip measured after 24 hrs of time from first stage 3 seizures; assay type: organism-based; set-up: dose 130 mg/kg, route intraperitoneal; conditions: in vivo; how it was run: as §4
Mus musculus [19] = assay: Anticonvulsant activity in ip dosed albino Carworth Farms No.1 mouse assessed as protection against subcutaneous metrazol-induced seizure after 0.25 hrs; assay type: functional; conditions: albino Carworth Farms No.1, 0.25 h; how it was run: as §2
[20] = Neurotoxicity in po dosed albino Sprague-Dawley rat assessed as motor impairment after 0.25 hrs by rotarod test; assay type: toxicity, organism-based; conditions: in vivo; how it was run: as §3
Mus musculus [21] = assay: Anticonvulsant activity in albino Carworth Farms No.1 mouse assessed as protection against subcutaneous metrazol-induced seizure at 300 mg/kg, ip after 0.5 hrs; assay type: functional, organism-based; set-up: dose 300 mg/kg; how it was run: as §1
Mus musculus [22] = assay: Anticonvulsant activity in albino Carworth Farms No.1 mouse assessed as protection against electric-current for 3 secs-induced seizure at 100 mg/kg, ip after 0.5 hrs by 6Hz minimal clonic seizure test; assay type: functional; how it was run: as §5
Mus musculus [23] = assay: Anticonvulsant activity in albino Carworth Farms No.1 mouse assessed as protection against subcutaneous metrazol-induced seizure at 30 mg/kg, ip after 0.5 hrs; assay type: functional, organism-based; set-up: dose 30 mg/kg; how it was run: as §1

Compound: O=C1NC(=O)[C@@H]2CCCN2[C@H]1c1ccccc1
- Activity (Rattus norvegicus [1]): 5.3%
- Activity (Mus musculus [2]): inactive
- ED50 (Mus musculus [3]): 69.5 mg/kg
- Time (Rattus norvegicus [4]): 0.25 h
- Activity (Rattus norvegicus [5]): 4.4 g
- Activity (Mus musculus [6]): Active
- TD50 at 0.25 h [7]: 122 mg/kg
- ED50 (Rattus norvegicus [8]): 39.7 mg/kg
- Activity (Mus musculus [9]): Toxic
- Activity (Mus musculus [10]): inactive
- inhibition (Rattus norvegicus [11]): inactive
- Activity (Mus musculus [12]): inactive
- ED50 (Mus musculus [13]): 9.93 mg/kg
- Activity (Mus musculus [14]): Non-toxic
- Time (Mus musculus [15]): 0.25 h
- Ratio TD50/ED50 (Rattus norvegicus [16]): >12.6
- Activity (Rattus norvegicus [17]): 14.1%
- Activity (Rattus norvegicus [18]): -22.5 g
- ED50 (Mus musculus [19]): 87.9 mg/kg
- TD50 at 0.25 h [20]: > 500 mg/kg
- Activity (Mus musculus [21]): inactive
- Activity (Mus musculus [22]): inactive
- Activity (Mus musculus [23]): inactive
